Measurements from ChEMBL document CHEMBL4732237, “Discovery of 4-alkoxy-2-aryl-6,7-dimethoxyquinolines as a new class of topoisomerase I inhibitors endowed with potent in vitro anticancer activity” (2021).

What was measured:
Assay type in all cases: functional
Settings in all cases: read-out: GI
[1] = system: HL-60(TB); experiment: Growth inhibition of human HL-60(TB) cells at 10 uM incubated for 48 hrs by sulforhodamine B assay relative to control
In short: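 NCI-60 one-dose screen: same culture, 48 h drug exposure and SRB read-out. Reported as percent growth relative to no-drug control and to time-zero cell number; 0–100 means growth inhibition, below 0 means lethality.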

[2] = system: K562; experiment: Growth inhibition of human K562 cells at 10 uM incubated for 48 hrs by sulforhodamine B assay relative to control
In short: (§1)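 NCI-60 single-dose screen. Cells were grown in RPMI 1640 with 5% FBS and 2 mM L-glutamine and plated 24 h before drug addition. Compound was added at one concentration in DMSO-derived medium and incubated for 48 h at 37 °C in 5% CO2. Read-out was SRB protein stain at 515 nm. Result is percent growth versus the no-drug control and the time-zero cell count; values below 0 indicate lethality.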

[3] = system: MOLT-4; experiment: Growth inhibition of human MOLT-4 cells at 10 uM incubated for 48 hrs by sulforhodamine B assay relative to control
In short: (§2)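 NCI one-dose screen. Cells grown in RPMI 1640 with 5% FBS and 2 mM L-glutamine, plated and incubated 24 h at 37 °C, 5% CO2. DMSO-dissolved drug added, then 48 h further incubation. Adherent cells fixed with cold TCA, suspension cells fixed after settling. Stained with 0.4% SRB, absorbance read at 515 nm. Reported as percent growth relative to no-drug control and time-zero cell number.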

[4] = system: SR; experiment: Growth inhibition of human SR cells at 10 uM incubated for 48 hrs by sulforhodamine B assay relative to control; in short: as §2
[5] = system: EKVX; experiment: Growth inhibition of human EKVX cells at 10 uM incubated for 48 hrs by sulforhodamine B assay relative to control; in short: as §1
[6] = system: HOP-62; experiment: Growth inhibition of human HOP-62 cells at 10 uM incubated for 48 hrs by sulforhodamine B assay relative to control; in short: as §1
[7] = system: NCI-H23; experiment: Growth inhibition of human NCI-H23 cells at 10 uM incubated for 48 hrs by sulforhodamine B assay relative to control; in short: as §2
[8] = system: NCI-H322M; experiment: Growth inhibition of human NCI-H322M cells at 10 uM incubated for 48 hrs by sulforhodamine B assay relative to control; in short: as §2
[9] = system: NCI-H460; experiment: Growth inhibition of human NCI-H460 cells at 10 uM incubated for 48 hrs by sulforhodamine B assay relative to control; in short: as §2
[10] = system: NCI-H522; experiment: Growth inhibition of human NCI-H522 cells at 10 uM incubated for 48 hrs by sulforhodamine B assay relative to control; in short: as §2
[11] = system: COLO 205; experiment: Growth inhibition of human COLO 205 cells at 10 uM incubated for 48 hrs by sulforhodamine B assay relative to control; in short: as §1
[12] = system: KM12; experiment: Growth inhibition of human KM12 cells at 10 uM incubated for 48 hrs by sulforhodamine B assay relative to control; in short: as §1
[13] = system: SW-620; experiment: Growth inhibition of human SW-620 cells at 10 uM incubated for 48 hrs by sulforhodamine B assay relative to control
In short: (§3)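 NCI one-dose screen across a 59-line panel. Cells were grown in RPMI 1640 with 5% FBS and 2 mM L-glutamine, plated and pre-incubated 24 h, then exposed to drug for 48 h at 37 °C, 5% CO2. Adherent cells were fixed with cold TCA (10% final), stained with 0.4% SRB in 1% acetic acid and read at 515 nm. Result is percent growth relative to no-drug control and time-zero cell count.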

[14] = system: SF-268; experiment: Growth inhibition of human SF-268 cells at 10 uM incubated for 48 hrs by sulforhodamine B assay relative to control; in short: as §2
[15] = system: SF-539; experiment: Growth inhibition of human SF-539 cells at 10 uM incubated for 48 hrs by sulforhodamine B assay relative to control; in short: as §2
[16] = system: SNB-19; experiment: Growth inhibition of human SNB-19 cells at 10 uM incubated for 48 hrs by sulforhodamine B assay relative to control; in short: as §2
[17] = system: SNB-75; experiment: Growth inhibition of human SNB-75 cells at 10 uM incubated for 48 hrs by sulforhodamine B assay relative to control; in short: as §2
[18] = system: U-251; experiment: Growth inhibition of human U-251 cells at 10 uM incubated for 48 hrs by sulforhodamine B assay relative to control; in short: as §3
[19] = system: M14; experiment: Growth inhibition of human M14 cells at 10 uM incubated for 48 hrs by sulforhodamine B assay relative to control; in short: as §1
[20] = system: MDA-MB-435; experiment: Growth inhibition of human MDA-MB-435 cells at 10 uM incubated for 48 hrs by sulforhodamine B assay relative to control; in short: as §1
[21] = system: SK-MEL-2; experiment: Growth inhibition of human SK-MEL-2 cells at 10 uM incubated for 48 hrs by sulforhodamine B assay relative to control; in short: as §2
[22] = system: UACC-257; experiment: Growth inhibition of human UACC-257 cells at 10 uM incubated for 48 hrs by sulforhodamine B assay relative to control; in short: as §3
[23] = system: UACC-62; experiment: Growth inhibition of human UACC-62 cells at 10 uM incubated for 48 hrs by sulforhodamine B assay relative to control; in short: as §3
[24] = system: IGROV-1; experiment: Growth inhibition of human IGROV-1 cells at 10 uM incubated for 48 hrs by sulforhodamine B assay relative to control; in short: as §1
[25] = system: OVCAR-3; experiment: Growth inhibition of human OVCAR-3 cells at 10 uM incubated for 48 hrs by sulforhodamine B assay relative to control; in short: as §2
[26] = system: OVCAR-4; experiment: Growth inhibition of human OVCAR-4 cells at 10 uM incubated for 48 hrs by sulforhodamine B assay relative to control; in short: as §2
[27] = system: OVCAR-5; experiment: Growth inhibition of human OVCAR-5 cells at 10 uM incubated for 48 hrs by sulforhodamine B assay relative to control; in short: as §2
[28] = system: OVCAR-8; experiment: Growth inhibition of human OVCAR-8 cells at 10 uM incubated for 48 hrs by sulforhodamine B assay relative to control; in short: as §2
[29] = system: NCI/ADR-RES; experiment: Growth inhibition of human NCI/ADR-RES cells at 10 uM incubated for 48 hrs by sulforhodamine B assay relative to control; in short: as §2
[30] = system: SK-OV-3; experiment: Growth inhibition of human SK-OV-3 cells at 10 uM incubated for 48 hrs by sulforhodamine B assay relative to control; in short: as §2
[31] = system: RXF 393; experiment: Growth inhibition of human RXF 393 cells at 10 uM incubated for 48 hrs by sulforhodamine B assay relative to control; in short: as §2
[32] = system: TK-10; experiment: Growth inhibition of human TK-10 cells at 10 uM incubated for 48 hrs by sulforhodamine B assay relative to control; in short: as §3
[33] = system: UO-31; experiment: Growth inhibition of human UO-31 cells at 10 uM incubated for 48 hrs by sulforhodamine B assay relative to control; in short: as §3
[34] = system: PC-3; experiment: Growth inhibition of human PC-3 cells at 10 uM incubated for 48 hrs by sulforhodamine B assay relative to control; in short: as §2
[35] = system: MCF7; experiment: Growth inhibition of human MCF7 cells at 10 uM incubated for 48 hrs by sulforhodamine B assay relative to control; in short: as §1
[36] = system: MDA-MB-468; experiment: Growth inhibition of human MDA-MB-468 cells at 10 uM incubated for 48 hrs by sulforhodamine B assay relative to control; in short: as §1

Structure (SMILES)	inhibition of growth at 10 µM [1] [%]	inhibition of growth at 10 µM [2] [%]	inhibition of growth at 10 µM [3] [%]	inhibition of growth at 10 µM [4] [%]	inhibition of growth at 10 µM [5] [%]	inhibition of growth at 10 µM [6] [%]	inhibition of growth at 10 µM [7] [%]	inhibition of growth at 10 µM [8] [%]	inhibition of growth at 10 µM [9] [%]	inhibition of growth at 10 µM [10] [%]	inhibition of growth at 10 µM [11] [%]	inhibition of growth at 10 µM [12] [%]	inhibition of growth at 10 µM [13] [%]	inhibition of growth at 10 µM [14] [%]	inhibition of growth at 10 µM [15] [%]	inhibition of growth at 10 µM [16] [%]	inhibition of growth at 10 µM [17] [%]	inhibition of growth at 10 µM [18] [%]	inhibition of growth at 10 µM [19] [%]	inhibition of growth at 10 µM [20] [%]	also measured
COc1cc2nc(-c3ccco3)cc(OCCCN3CCC(O)CC3)c2cc1OC	46	46	46	46	46	46	46	46	46	46	46	46	46	46	46	46	46	46	46	46	inhibition of growth at 10 µM [21]: 46%; inhibition of growth at 10 µM [22]: 46%; inhibition of growth at 10 µM [23]: 46%; inhibition of growth at 10 µM [24]: 46%; inhibition of growth at 10 µM [25]: 46%; inhibition of growth at 10 µM [26]: 46%; inhibition of growth at 10 µM [27]: 46%; inhibition of growth at 10 µM [28]: 46%; inhibition of growth at 10 µM [29]: 46%; inhibition of growth at 10 µM [30]: 46%; inhibition of growth at 10 µM [31]: 46%; inhibition of growth at 10 µM [32]: 46%; inhibition of growth at 10 µM [33]: 46%; inhibition of growth at 10 µM [34]: 46%; inhibition of growth at 10 µM [35]: 46%; inhibition of growth at 10 µM [36]: 46%
COc1cc2nc(-c3cccs3)cc(OCCCN3CCC(O)CC3)c2cc1OC	20	20	20	20	20	20	20	20	20	20	20	20	20	20	20	20	20	20	20	20	inhibition of growth at 10 µM [21]: 20%; inhibition of growth at 10 µM [22]: 20%; inhibition of growth at 10 µM [23]: 20%; inhibition of growth at 10 µM [24]: 20%; inhibition of growth at 10 µM [25]: 20%; inhibition of growth at 10 µM [26]: 20%; inhibition of growth at 10 µM [27]: 20%; inhibition of growth at 10 µM [28]: 20%; inhibition of growth at 10 µM [29]: 20%; inhibition of growth at 10 µM [30]: 20%; inhibition of growth at 10 µM [31]: 20%; inhibition of growth at 10 µM [32]: 20%; inhibition of growth at 10 µM [33]: 20%; inhibition of growth at 10 µM [34]: 20%; inhibition of growth at 10 µM [35]: 20%; inhibition of growth at 10 µM [36]: 20%
